Experimental data as given in ChEMBL document CHEMBL1143104, “Identification and characterization of pyrrolidine diastereoisomers as potent functional agonists and antagonists of the human melanocortin-4 receptor” (Bioorg Med Chem Lett, 2008).

What was measured:
Melanocortin receptor 4 [1] = biological target: T1, Melanocortin receptor 4 (Homo sapiens, UniProt P32245); test: Displacement of [125I]NDP-MSH from human MC4 receptor expressed in HEK293 cells; type: cell-based
Procedure, shortened: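 HEK293 cells expressing human MC4R, radioligand competition binding with [125I]-NDP-MSH. Ki values are the average of two or more independent measurements.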

Melanocortin receptor 4 [2] = biological target: T1, Melanocortin receptor 4; test: Agonist activity at human MC4 receptor expressed in CHO cells assessed as accumulation of cAMP production; type: functional, cell-based
Procedure, shortened: (§1)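 CHO cells transfected with human MC4R were stimulated by compound and accumulated cAMP was measured by ELISA. Intrinsic activity is expressed relative to α-MSH. Representative experiments were run 2–8 times.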

Melanocortin receptor 4 [3] = biological target: T1, Melanocortin receptor 4; test: Intrinsic activity at human MC4 receptor expressed in CHO cells assessed as accumulation of cAMP production relative to alphaMSH; type: functional, cell-based; procedure, shortened: as §1
Melanocortin receptor 4 [4] = biological target: T1, Melanocortin receptor 4; test: Antagonist activity at human MC4 receptor expressed in CHO cells assessed as inhibition of alpha-MSH-stimulated cAMP production; type: functional, cell-based
Procedure, shortened: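 CHO cells transfected with human MC4R were tested for dose-dependent inhibition of α-MSH-stimulated cAMP accumulation, measured by ELISA. IC50 was derived. Representative experiments were run 2–8 times.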

Melanocortin receptor 3 = Melanocortin receptor 3 (Homo sapiens, UniProt P41968); test: Binding affinity to MC3R
Chain of Melanocortin receptor 3 (P41968 whole entry): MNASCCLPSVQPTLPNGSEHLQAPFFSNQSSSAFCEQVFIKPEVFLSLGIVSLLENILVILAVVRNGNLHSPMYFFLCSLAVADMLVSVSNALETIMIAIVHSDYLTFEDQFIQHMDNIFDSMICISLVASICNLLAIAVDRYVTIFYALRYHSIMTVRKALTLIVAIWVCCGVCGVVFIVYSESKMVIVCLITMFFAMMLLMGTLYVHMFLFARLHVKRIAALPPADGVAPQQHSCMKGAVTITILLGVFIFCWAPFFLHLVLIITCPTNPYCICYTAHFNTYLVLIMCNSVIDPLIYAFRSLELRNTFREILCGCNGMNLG

Melanocortin receptor 5 = Melanocortin receptor 5 (Homo sapiens, UniProt P33032); test: Binding affinity to MC5R
Chain of Melanocortin receptor 5 (P33032 whole entry): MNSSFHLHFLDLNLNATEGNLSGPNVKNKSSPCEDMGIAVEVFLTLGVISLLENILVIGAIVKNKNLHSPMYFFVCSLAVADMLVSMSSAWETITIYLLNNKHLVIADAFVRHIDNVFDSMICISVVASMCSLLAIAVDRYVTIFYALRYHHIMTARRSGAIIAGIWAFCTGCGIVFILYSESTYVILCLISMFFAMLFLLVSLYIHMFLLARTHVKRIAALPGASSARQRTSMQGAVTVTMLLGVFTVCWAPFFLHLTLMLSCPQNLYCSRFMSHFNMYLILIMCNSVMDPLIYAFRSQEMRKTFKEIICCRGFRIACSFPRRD

[5] = Clearance in rat at 2.5 mg/kg, iv; type: ADME, organism-based; parameters: dose 2.5 mg/kg, route intravenous; settings: in vivo
Procedure, shortened: (§2)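 Rat pharmacokinetics: single 2.5 mg/kg iv injection and separately 10 mg/kg oral gavage. Plasma CL, Vd, t1/2, AUC, Cmax, Tmax and oral bioavailability were derived. Whole-brain concentration was measured at 1 and 4 h after oral dosing and expressed as a brain/plasma ratio. Values are the average of three animals.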

[6] = Volume of distribution in rat in rat at 2.5 mg/kg, iv; type: ADME, organism-based; parameters: dose 2.5 mg/kg, route intravenous; settings: in vivo; procedure, shortened: as §2
[7] = Half life in rat at 2.5 mg/kg, iv; type: ADME, organism-based; parameters: dose 2.5 mg/kg, route intravenous; settings: in vivo; procedure, shortened: as §2
[8] = AUC in rat at 2.5 mg/kg, iv; type: ADME, organism-based; parameters: dose 2.5 mg/kg, route intravenous; settings: plasma; procedure, shortened: as §2
[9] = Cmax in rat at 10 mg/kg, po; type: ADME, organism-based; parameters: dose 10 mg/kg, route oral; settings: in vivo; procedure, shortened: as §2
[10] = Tmax in rat at 10 mg/kg, po; type: ADME, organism-based; parameters: dose 10 mg/kg, route oral; settings: in vivo; procedure, shortened: as §2
[11] = AUC in rat at 10 mg/kg, po; type: ADME, organism-based; parameters: dose 10 mg/kg, route oral; settings: plasma; procedure, shortened: as §2
[12] = Drug level in rat brain at 10 mg/kg, po after 4 hrs; type: ADME, organism-based; parameters: dose 10 mg/kg, route oral; settings: read-out: Drug uptake; procedure, shortened: as §2
[13] = Ratio of drug level in brain to plasma in rat at 10 mg/kg, po after 4 hrs; type: ADME, organism-based; parameters: dose 10 mg/kg, route oral; settings: read-out: BPR; procedure, shortened: as §2
[14] = Apparent permeability across human Caco-2 cells from apical to basolateral side; type: ADME, cell-based
Procedure, shortened: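 Caco-2 monolayer permeability, apical-to-basolateral Papp in nm/s. The (b to a)/(a to b) ratio was also determined as an efflux measure.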

Caco-2 = test: Ratio of permeability across human Caco-2 cells from basolateral to apical side to apical to basolateral side; type: ADME, cell-based
[15] = Distribution coefficient, log D by shake flask method; type: physicochemical; settings: octanol/water
Procedure, shortened: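 log D was measured by the shake-flask method.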

[16] = Ratio of drug level in brain to plasma in po dosed DIO rat after 7 days; type: ADME, organism-based; settings: read-out: BPR
Procedure, shortened: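 Chronic study in DIO rats given 3, 10 or 30 mg/kg orally once daily. A satellite group was sampled on day 1 and day 7 for plasma concentration-time profiles and brain/plasma ratio.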

[17] = Bioavailability in rat at 10 mg/kg, po; type: ADME, organism-based; settings: in vivo; procedure, shortened: as §2

T1 sequence (P32245 whole entry): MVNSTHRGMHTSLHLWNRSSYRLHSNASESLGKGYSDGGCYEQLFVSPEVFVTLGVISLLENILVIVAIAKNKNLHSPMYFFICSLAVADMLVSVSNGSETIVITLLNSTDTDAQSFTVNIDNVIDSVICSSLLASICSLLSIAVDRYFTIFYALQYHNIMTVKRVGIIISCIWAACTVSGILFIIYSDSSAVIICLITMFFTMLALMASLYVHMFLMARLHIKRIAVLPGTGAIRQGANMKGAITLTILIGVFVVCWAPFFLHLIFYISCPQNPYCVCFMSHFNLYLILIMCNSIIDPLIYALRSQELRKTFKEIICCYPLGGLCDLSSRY

SMILES | Ki (Melanocortin receptor 4 [1]) | EC50 (Melanocortin receptor 4 [2]) | Intrinsic activity (Melanocortin receptor 4 [3]) | further results
CCC(=O)N1C[C@@H](C(=O)N2CCN(c3ccc(C)cc3[C@@H](NC(=O)CCN(C)C)C(C)C)CC2)[C@H](c2ccc(Cl)cc2)C1 | 4.6 nM | 27 nM | 129% | –
Cc1cccc([C@@H]2CN(C(C)C)C[C@H]2C(=O)N2CCN(c3c(F)cccc3[C@@H](NC(=O)CCN(C)C)C(C)C)CC2)c1 | 470 nM | – | – | –
Cc1ccc(N2CCN(C(=O)[C@@H]3CN(C4CCOCC4)C[C@H]3c3ccc(Cl)cc3)CC2)c([C@H](C(C)C)N(C)C)c1 | 5.3 nM | – | 35% | –
CC(C)[C@H](NC(=O)CCN(C)C)c1cccc(F)c1N1CCN(C(=O)[C@@H]2CN(C(C)C)C[C@H]2c2cccc(Cl)c2)CC1 | 370 nM | – | – | –
CC(C)[C@H](NC(=O)CCN(C)C)c1cccc(F)c1N1CCN(C(=O)[C@@H]2CN(C(C)C)C[C@H]2c2ccc(F)c(Cl)c2)CC1 | 260 nM | 410 nM | 78% | –
CC(C)[C@H](NC(=O)CCN(C)C)c1cccc(F)c1N1CCN(C(=O)[C@@H]2CN(C(C)C)C[C@H]2c2ccc(Cl)cc2)CC1 | 5.3 nM | 20 nM | 103% | –
CC(C)[C@H](NC(=O)CCN(C)C)c1cccc(F)c1N1CCN(C(=O)[C@@H]2CN(C(C)C)C[C@H]2c2ccc(Cl)cc2Cl)CC1 | 7.5 nM | – | 24% | IC50 (Melanocortin receptor 4 [4]): 560 nM
Cc1ccc(N2CCN(C(=O)[C@@H]3CNC[C@H]3c3ccc(Cl)cc3)CC2)c([C@@H](NC(=O)CCN(C)C)C(C)C)c1 | 7.2 nM | 79 nM | 72% | –

Now from value to molecule, other results behind:

Ki (Melanocortin receptor 4 [1]) | EC50 (Melanocortin receptor 4 [2]) | Intrinsic activity (Melanocortin receptor 4 [3]) | SMILES | further results
560 nM | – | – | CC(C)[C@H](NC(=O)CCN(C)C)c1cccc(F)c1N1CCN(C(=O)[C@@H]2CN(C(C)C)C[C@H]2c2cccc(F)c2)CC1 | –
12 nM | – | 36% | Cc1ccc(N2CCN(C(=O)[C@@H]3CN(C4CCOCC4)C[C@H]3c3ccc(Cl)cc3)CC2)c([C@@H](N)C(C)C)c1 | –
7.6 nM | 44 nM | 100% | CC(=O)N1C[C@@H](C(=O)N2CCN(c3ccc(C)cc3[C@@H](NC(=O)CCN(C)C)C(C)C)CC2)[C@H](c2ccc(Cl)cc2)C1 | –
61 nM | – | – | CC(C)[C@H](NC(=O)CCN(C)C)c1cccc(F)c1N1CCN(C(=O)[C@@H]2CN(C(C)C)C[C@H]2c2ccc(C(F)(F)F)cc2F)CC1 | –
1 nM | 3.8 nM | – | Cc1ccc(N2CCN(C(=O)[C@@H]3CN(C4CCOCC4)C[C@H]3c3ccc(Cl)cc3)CC2)c([C@@H](NC(=O)CCN(C)C)C(C)C)c1 (stereo in doubt; 13b-1) | Ki (Melanocortin receptor 3): 260 nM; Ki (Melanocortin receptor 5): 800 nM; clearance [5]: 129 mL/min/kg; Vd [6]: 80 L/kg; half-life [7]: 426 min; AUC [8]: 307 ng·h/mL; Cmax [9]: 14 ng/mL; Tmax [10]: 2.7 h; AUC [11]: 114 ng·h/mL; concentration at 4 h [12]: 19 ng/g; Kp at 4 h [13]: 3; Papp A→B [14]: 0.16 ×10⁻⁶ cm/s; Ratio (Caco-2): 23; logD [15]: 2.6; Kp at 168 h [16]: > 10; bioavailability [17]: 10%
90 nM | – | – | Cc1ccc(N2CCN(C(=O)[C@H]3CN(C(C)C)C[C@H]3c3ccc(Cl)cc3)CC2)c([C@@H](NC(=O)CCN(C)C)C(C)C)c1 | –
1 nM | 5.2 nM | 38% | Cc1ccc(N2CCN(C(=O)[C@@H]3CN(C4CCOCC4)C[C@H]3c3ccc(Cl)cc3)CC2)c([C@@H](NC(=O)[C@H](C)N)C(C)C)c1 | –
3700 nM | – | – | COc1cccc([C@@H]2CN(C(C)C)C[C@H]2C(=O)N2CCN(c3c(F)cccc3[C@@H](NC(=O)CCN(C)C)C(C)C)CC2)c1 | –
